Bfl-1 A1 inh – caspase 3/7 activation in MEF A1-2A-BIM cells, primary screen, A1 inhibitor project, cell-based, luminescence, HTS; AID 2462, 2010; caspase activation, % (concentration not given with the values); actives 0.066% (n = 330,000); Caspase-Glo 3/7 luminescence, 3 h; percent of clofoctol response, vehicle zero;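 active = over half of replicate activation scores above 10%, or exactly half above 10 with the replicate mean above 10; inconclusive = replicate mean below 10 yet half the replicates above 10; inactive = over half of replicates below 10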
XBP1 UPR activ – activators of adaptive XBP1 UPR arm, primary screen, cell-based, CHO-XBP1 luciferase reporter, luminescence, uHTS | IRE1-XBP1 UPR activation; percent of tunicamycin response, DMSO as zero | activation, % at 20 µM | actives 0.33% (n = 330,000) | AID 463104, 2010;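 active = versus positive control, 20 µM dose yields 30% or more activation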;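 also: 100% = tunicamycin at 10 µg/mL and 0% = DMSO only wells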
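Material – CHO cell line with stable XBP1 luciferase reporter · Buffer or medium – F12 plus 10% FBS · Compound – single point, 20 µM final compound, 1% DMSO · Schedule – 16-18 h cell attachment at 37 °C, then 6 h compound exposure · Signal – Steady-Glo luminescence read · Benchmarks – high control tunicamycin 10 µg/mL final, low control DMSO vehicle only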
CHOP UPR activ – activators of apoptotic CHOP UPR arm, primary screen, cell-based, CHO-CHOP luciferase reporter, luminescence, uHTS; UPR activation; percent of tunicamycin response over DMSO baseline; activation, % at 10 µM; actives 0.34% (n = 330,000);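 active = at 10 µM dose, activation of 40% or more, normalized to positive control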;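 also: 100% = tunicamycin at 10 µg/mL and 0% = DMSO alone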
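System: CHO CHOP reporter cells. Amount: 500 cells per well. Buffer or medium: F12 medium, 10% FBS. Compound dosing: one dose, 10 µM in 0.5% DMSO. Incubation: 6 h compound exposure at 37 °C after overnight seeding. Technique: Steady-Glo luciferase luminescence. Benchmarks: tunicamycin and DMSO controls.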
CHOP inhibitor – inhibitors of CHOP promoter induction, primary screen, cell-based, unfolded protein response, luciferase reporter. actives 3.8% (n = 220,000). inhibition, % at 10 µM. AID 2732, 2010. CHO-K1 CHOP-promoter luciferase, tunicamycin-induced, 15-18 h;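 active = compounds that reduced the stress-induced luciferase reporter signal by more than about 70% of percent inhibition, limit read from the data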;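 also: 0% = tunicamycin plus vehicle and 100% = wells without tunicamycin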
XBP1 UPR conf – IRE1-XBP1 UPR arm activators, confirmation, cell-based, CHO-XBP1 luciferase reporter, luminescence, single concentration | shares compounds with XBP1 UPR activ | activation, % at 20 µM | actives 63% (n = 1,000) | AID 485299, 2010;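 active = reporter signal at least 30% of the positive control's activation in two or more of four replicate wells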;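 also: plate controls were DMSO negative control for no effect and tunicamycin 10 µg/mL positive control for full effect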
Numbers without * were called inactive; ? = inconclusive; / = no result shown. This is one part of a sample in which hits are shown more often than they occur.

SMILES	Bfl-1 A1 inh	XBP1 UPR activ	CHOP UPR activ	CHOP inhibitor	XBP1 UPR conf
COc1ccc(NC(=O)C2CCCN2S(=O)(=O)c2cccc3cccnc23)cc1OC (stereo not given)	-1	0	0	/	/
CN(CCCNC(=O)c1ccc(CS(=O)c2ccc(Br)cc2)o1)Cc1ccccc1 (stereo not given)	0	-8	1	/	/
CC(C)(C)OC(=O)C[C@@H]1C/C=C\C[C@@H](CC(=O)NCCO)C(=O)N2CCC[C@H]2COC1=O	2	1	-2	/	/
CC(=O)Oc1ccc(-c2ccc(C(=O)OCC(=O)N(C)CC(=O)Nc3ccccc3Cl)cc2)cc1	-1	123*	7	/	137*
COc1cccc(NC(=O)CSc2nc3n[nH]c(C)c3c(=N)n2-c2cccc(OC)c2)c1	0	7	-1	67	/
O=Cc1cc2ccccc2nc1SCc1ccc(Cl)c(Cl)c1	2	34*	4	-8	39*
O=C(COC(=O)c1ccc2[nH]c3c(c2c1)CCCC3)Nc1ccccc1Cl	-1	52*	-2	-29	66*
Cn1nc(C(=O)NNC(=O)c2ccc(Cl)cc2)ccc1=O	-1	0	1	/	/
Cc1cc(C)c2c(c1)SC1=NC(c3ccccc3)(C(F)(F)F)NC(=O)N12 (stereo not given)	-2	46*	38	94*	22
Cc1ccccc1NC(=S)N(Cc1cccs1)C1CCCCC1	0	-3	-2	33	/
CC1(C)Cc2c(c(N3CCOCC3)nc3sc4c(NCc5ccccc5)nnnc4c23)CS1	0	137*	8	45	14
Cc1cccc(NS(=O)(=O)c2ccc(-n3cccn3)cc2)c1C	2	1	-1	/	/
COC(=O)c1ccc(N2C(=O)CC(SCC(=O)Nc3ccc(OC)cc3)C2=O)cc1 (stereo not given)	0	1	2	15	/
CC1CC(C)CN(C(=O)C2CCN(S(=O)(=O)c3ccc4c(c3)CC(C)N4C(=O)C3CC3)CC2)C1 (stereo not given)	-1	-4	2	/	/
CCCCN1C(=O)/C(=C2/Sc3ccc(OC)cc3N2CC)SC1=S	0	94*	8	/	49*
O=C(NCC(=O)N1CC=C(c2ccccc2)CC1)c1ccco1	1	0	0	/	/
O=C(c1ccc(F)cc1)C1CCN(C(=O)c2ccccc2F)CC1	1	-3	-3	/	/
CCc1sc2nc(SCC(=O)Nc3cc(C)on3)n(-c3cccc(OC)c3)c(=O)c2c1C	?	40*	19	89*	81*
Cc1nc(Nc2nc(-c3ccccc3)cc(=O)[nH]2)nc2ccccc12	0	84*	3	/	132*
CCOc1cnn(-c2cc(Oc3ccc(C)cc3)ncn2)c(=O)c1Cl	1	0	1	45	/
COc1ccccc1NC(=O)c1cc2c(CO)cnc(C)c2oc1=Nc1ccccc1	0	501*	12	/	168*
CCOc1cccc2sc(N(CCCN(C)C)C(=O)c3ccc(S(=O)(=O)N(CC)Cc4ccccc4)cc3)nc12	-1	43*	9	/	12
C#CCn1c(=NC(=O)c2ccc(Cl)s2)sc2cccc(OC)c21	0	136*	10	79*	112*
CCOC(=O)c1c(S(=O)(=O)NCC(=O)NCc2ccccc2Cl)c(C)n(C)c1C	1	-2	4	/	/
CCn1c(SCC(=O)N2CCN(c3ccccc3)CC2)nc2c([nH]c3ccccc32)c1=O	1	32*	18	/	30
SMILES	Bfl-1 A1 inh	XBP1 UPR activ	CHOP UPR activ	CHOP inhibitor	XBP1 UPR conf
COc1ccc(S(=O)(=O)N(C)c2ccc(OC(=O)C(C)Oc3ccc(F)cc3)cc2)cc1 (stereo not given)	0	-2	0	/	/
COc1ccc(/C=N/Nc2nnc(-c3ccccc3)c(=O)[nH]2)cc1	0	49*	31	-73	73*
CCOC(=O)c1ccc2nc(NC(C)=O)sc2c1	-4	/	/	-2	/
COc1ccc(C(=O)/C=C/c2cccs2)c(OC(=O)c2cccc([N+](=O)[O-])c2)c1	-1	42*	8	-99	56*
Cc1cc(-n2c(SCC(=O)Nc3ccc(Br)cc3)nc3n[nH]c(C)c3c2=N)ccc1Cl	2	36*	5	/	20
Cc1nc(C)c(N)c(=O)[nH]1	2	-1	1	23	/
COc1ccccc1OCCC(=O)OCC(=O)NCc1ccc(F)cc1	0	-2	-1	/	/
CN(CC(=O)Nc1ccc(F)cc1)C(=O)C1CC(=O)N(Cc2ccccc2)C1 (stereo not given)	0	-2	1	/	/
CCOC(=O)C1(N(CC)CC)Sc2cc(C)ccc2NC1=O (stereo not given)	0	-2	0	/	/
c1ccc(-c2cc3ccccc3[nH]2)cc1	1	0	4	/	/
CCOC(=O)c1c(Nc2ccc(Cl)cc2)sc(/C=C2\C=Nc3ccccc32)c1O	0	38*	4	76*	15
CN1Cc2c(N3CCOCC3)nc3sc(C(=O)c4ccc(Br)cc4)c(N)c3c2CC1(C)C	1	38*	8	-10	63*
O=C(Nc1ccc(SC(F)F)cc1)c1cc(-c2ccncc2)nc2ccccc12	2	64*	8	/	48*
CCOC(=O)c1c(C)[nH]c(N=Nc2ccccc2)c1C	-1	29	5	-34	/
CC1(C)CCC[C@]2(C)C(CS(=O)c3ccccc3)=C(C=O)CC[C@@H]12 (stereo not given in full)	1	2	1	/	/
O=C(OCC(=O)N1CCN(c2ccccc2)CC1)c1nc(Cl)ccc1Cl	1	3	-1	/	/
CCCCNC(=O)O[C@H]1C[C@@H]2CCN3C(=O)CCC[C@H]([C@H]1Cc1ccccc1)[C@H]23	1	0	-1	/	/
COc1ccccc1CNCC(O)Cn1c2ccccc2c2ccccc21 (stereo not given)	1	30*	3	51	29
COC(=O)c1ccc2c(=O)n(CC3CCCO3)c(SCC(=O)Nc3ccccc3Cl)nc2c1 (stereo not given)	0	35*	5	45	7
Cc1nc(N2CCN(C(=O)c3cnccn3)CC2)c2c3c(sc2n1)CC(C(C)(C)C)CC3 (stereo not given)	0	34*	8	/	0
CC1CCN(Cc2c(C(=O)N/N=C/c3ccc(C(C)C)cc3)nnn2-c2nonc2N)CC1	0	36*	3	/	74*
Cc1cc(-n2c(SCC(=O)Nc3ccc(F)c(F)c3)nc3n[nH]c(C)c3c2=N)ccc1Cl	0	34*	10	/	60*

Screening results: PubChem, several laboratories
